# Source: ChEMBL document CHEMBL1121484, “Thrombin inhibitors. 2. Amide derivatives of N alpha-substituted L-arginine” (J Med Chem, 1980)
# pIC50: −log10 of the molar value.
# Target: Prothrombin (Bos taurus, UniProt P00735)
# Assay: Bovine thrombin concentration at which clotting time was prolonged 2x over the control.
# Assay type: functional
# Conditions: read-out: I50
# Summary of the method: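 Clotting assay at 25 °C. The read-out was the time from thrombin addition to clot formation.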
row,pIC50,Compound
1,4.30,CCCCNC(=O)C(CCCNC(=N)N)NS(=O)(=O)c1cccc2ccccc12 (configuration not stated)
2,5.19,CC1CCCN(C(=O)C(CCCNC(=N)N)NS(=O)(=O)c2cccc3c(N(C)C)cccc23)C1 (configuration not stated)
3,5.00,CCC1CCN(C(=O)C(CCCN=C(N)N)NS(=O)(=O)c2ccc3cc4c(cc3c2)OCCO4)CC1 (configuration not stated)
4,7.12,COc1ccc2cc(S(=O)(=O)NC(CCCN=C(N)N)C(=O)N3CCC(C)CC3)cc(OC)c2c1 (configuration not stated)
5,4.00,N=C(N)NCCCC(NS(=O)(=O)c1cccc2ccccc12)C(=O)N1CCC(c2ccccc2)CC1 (configuration not stated)
6,5.70,CN1CCN(C(=O)C(CCCN=C(N)N)NS(=O)(=O)c2cccc3c(N(C)C)cccc23)CC1 (configuration not stated)
7,3.30,COc1ccc(CNC(=O)C(CCCN=C(N)N)NS(=O)(=O)c2cccc3c(N(C)C)cccc23)cc1 (configuration not stated)
8,4.70,CCCCCCNC(=O)C(CCCN=C(N)N)NS(=O)(=O)c1cccc2c(N(C)C)cccc12 (configuration not stated)
9,6.05,CN(C)c1cccc2c(S(=O)(=O)NC(CCCNC(=N)N)C(=O)N3CCCCCC3)cccc12 (configuration not stated)
10,6.00,CCCC1CCN(C(=O)C(CCCN=C(N)N)NS(=O)(=O)c2cccc3c(N(C)C)cccc23)CC1 (configuration not stated)
11,5.22,CCC1CCN(C(=O)C(CCCNC(=N)N)NS(=O)(=O)c2cccc3c(C#N)cccc23)CC1 (configuration not stated)
12,6.52,CCC1CCN(C(=O)C(CCCNC(=N)N)NS(=O)(=O)c2ccc3c(c2)Cc2ccccc2O3)CC1 (configuration not stated)
13,5.00,C=CCNC(=O)C(CCCN=C(N)N)NS(=O)(=O)c1cccc2c(N(C)C)cccc12 (configuration not stated)
14,5.35,CC1CCN(C(=O)C(CCCN=C(N)N)NS(=O)(=O)c2ccc3ccccc3c2)CC1 (configuration not stated)
15,6.10,CCC1CCN(C(=O)C(CCCN=C(N)N)NS(=O)(=O)c2ccc3cc(OC(C)C)ccc3c2)CC1 (configuration not stated)
16,6.22,CCC1CCN(C(=O)C(CCCN=C(N)N)NS(=O)(=O)c2cccc3c(OC)cccc23)CC1 (configuration not stated)
17,5.30,CCOCCNC(=O)C(CCCN=C(N)N)NS(=O)(=O)c1cccc2c(N(C)C)cccc12 (configuration not stated)
18,6.30,CCCOc1cccc2c(S(=O)(=O)NC(CCCNC(=N)N)C(=O)N3CCC(CC)CC3)cccc12 (configuration not stated)
19,4.00,CCCCCCCNC(=O)C(CCCNC(=N)N)NS(=O)(=O)c1cccc2c(N(C)C)cccc12 (configuration not stated)
20,6.15,CCc1ccc2cc(S(=O)(=O)NC(CCCNC(=N)N)C(=O)N3CCC(CC)CC3)ccc2c1 (configuration not stated)
21,6.82,COc1cc2ccc(S(=O)(=O)NC(CCCN=C(N)N)C(=O)N3CCC(C)CC3)cc2cc1OC (configuration not stated)
22,4.70,N=C(N)NCCCC(NS(=O)(=O)c1ccc2ccccc2c1)C(=O)N1CCOCC1 (configuration not stated)
23,2.96,CC(C)NC(=O)C(CCCN=C(N)N)NS(=O)(=O)c1cccc2c(N(C)C)cccc12 (configuration not stated)

row,pIC50,Compound
1,6.40,CCC1CCN(C(=O)C(CCCNC(=N)N)NS(=O)(=O)c2cccc3c(OC(C)C)cccc23)CC1 (configuration not stated)
2,6.52,CCC1CCN(C(=O)C(CCCN=C(N)N)NS(=O)(=O)c2ccc3cc(N(C)C)ccc3c2)CC1 (configuration not stated)
3,4.00,CN(C)c1cccc2c(S(=O)(=O)NC(CCCN=C(N)N)C(=O)N3CCC(c4ccccc4)CC3)cccc12 (configuration not stated)
4,6.40,CCC1CCN(C(=O)C(CCCN=C(N)N)NS(=O)(=O)c2ccc3ccc(C)cc3c2)CC1 (configuration not stated)
5,4.77,CN(C)c1cccc2c(S(=O)(=O)NC(CCCNC(=N)N)C(=O)N3CCCc4ccccc43)cccc12 (configuration not stated)
6,4.40,CN(C)c1cccc2c(S(=O)(=O)NC(CCCNC(=N)N)C(=O)NCC3CCCCC3)cccc12 (configuration not stated)
7,6.52,COc1cccc2c(S(=O)(=O)NC(CCCN=C(N)N)C(=O)N3CCC(C)CC3)cccc12 (configuration not stated)
8,3.30,CN(C)c1cccc2c(S(=O)(=O)NC(CCCNC(=N)N)C(=O)NC3CC3)cccc12 (configuration not stated)
9,4.82,CCC1CCN(C(=O)C(CCCNC(=N)N)NS(=O)(=O)c2ccc3c(c2)CCCO3)CC1 (configuration not stated)
10,5.19,N=C(N)NCCCC(NS(=O)(=O)c1cccc2c1CCCC2)C(=O)N1CCOCC1 (configuration not stated)
11,6.00,CCC1CCN(C(=O)C(CCCN=C(N)N)NS(=O)(=O)c2cccc3c([N+](=O)[O-])cccc23)CC1 (configuration not stated)
12,4.30,CCCCN(C)C(=O)C(CCCN=C(N)N)NS(=O)(=O)c1cccc2ccccc12 (configuration not stated)
13,6.70,CCC1CCN(C(=O)C(CCCNC(=N)N)NS(=O)(=O)c2cccc3c2oc2ccccc23)CC1 (configuration not stated)
14,5.89,CC1CCCCN1C(=O)C(CCCN=C(N)N)NS(=O)(=O)c1cccc2c(N(C)C)cccc12 (configuration not stated)
15,6.30,CCC1CCN(C(=O)C(CCCN=C(N)N)NS(=O)(=O)c2ccc3cc(C)ccc3c2)CC1 (configuration not stated)
16,5.70,CN(C)c1cccc2c(S(=O)(=O)NC(CCCNC(=N)N)C(=O)N3CCC(C(C)(C)C)CC3)cccc12 (configuration not stated)
17,5.00,CN(C)c1cccc2c(S(=O)(=O)NC(CCCN=C(N)N)C(=O)N3CC4CCCC(C4)C3)cccc12 (configuration not stated)
18,4.00,CCNC(=O)C(CCCN=C(N)N)NS(=O)(=O)c1cccc2c(N(C)C)cccc12 (configuration not stated)
19,5.70,CCC1CCN(C(=O)C(CCCN=C(N)N)NS(=O)(=O)c2cccc3c(Cl)cccc23)CC1 (configuration not stated)
20,5.70,CCCCN(C)C(=O)C(CCCNC(=N)N)NS(=O)(=O)c1cccc2c(N(C)C)cccc12 (configuration not stated)
21,5.15,N=C(N)NCCCC(NS(=O)(=O)c1ccc2c(c1)CCCC2)C(=O)N1CCCC1 (configuration not stated)
22,4.82,CCCNC(=O)C(CCCN=C(N)N)NS(=O)(=O)c1cccc2c(N(C)C)cccc12 (configuration not stated)
23,5.70,CCC1CCN(C(=O)C(CCCN=C(N)N)NS(=O)(=O)c2ccc(OC)c3ccccc23)CC1 (configuration not stated)

row,pIC50,Compound
1,7.00,COc1ccc2ccc(S(=O)(=O)NC(CCCN=C(N)N)C(=O)N3CCC(C)CC3)cc2c1 (configuration not stated)
2,4.40,COCCNC(=O)C(CCCN=C(N)N)NS(=O)(=O)c1cccc2c1CCCC2 (configuration not stated)
3,5.40,COc1cccc2cccc(S(=O)(=O)NC(CCCN=C(N)N)C(=O)N3CCC(C)CC3)c12 (configuration not stated)
4,6.00,CCC1CCN(C(=O)C(CCCNC(=N)N)NS(=O)(=O)c2cccc3ccccc23)CC1 (configuration not stated)
5,4.40,CCCCN(CCCC)C(=O)C(CCCNC(=N)N)NS(=O)(=O)c1cccc2c(N(C)C)cccc12 (configuration not stated)
6,6.00,CCc1cc2cc(S(=O)(=O)NC(CCCN=C(N)N)C(=O)N3CCC(CC)CC3)ccc2oc1=O (configuration not stated)
7,6.52,CCC1CCN(C(=O)C(CCCN=C(N)N)NS(=O)(=O)c2cccc3c(N(CC)CC)cccc23)CC1 (configuration not stated)
8,3.89,CCCCCNC(=O)C(CCCN=C(N)N)NS(=O)(=O)c1cccc2c(N(C)C)cccc12 (configuration not stated)
9,5.40,COCCNC(=O)C(CCCNC(=N)N)NS(=O)(=O)c1cccc2c(N(C)C)cccc12 (configuration not stated)
10,5.30,CCC1CCN(C(=O)C(CCCNC(=N)N)NS(=O)(=O)c2ccc3c(c2)OCCCO3)CC1 (configuration not stated)
11,4.70,N=C(N)NCCCC(NS(=O)(=O)c1ccc2ccccc2c1)C(=O)N1CCCCCC1 (configuration not stated)
12,6.00,CN(C)c1cccc2c(S(=O)(=O)NC(CCCNC(=N)N)C(=O)N3CCc4ccccc43)cccc12 (configuration not stated)
13,6.00,CN(C)c1cccc2c(S(=O)(=O)NC(CCCN=C(N)N)C(=O)N3CCCCCCC3)cccc12 (configuration not stated)
14,6.82,CCC1CCN(C(=O)C(CCCN=C(N)N)NS(=O)(=O)c2ccc3cc(OC)c(OC)cc3c2)CC1 (configuration not stated)
15,6.82,CCC1CCN(C(=O)C(CCCNC(=N)N)NS(=O)(=O)c2ccc3c(c2)Oc2ccccc2O3)CC1 (configuration not stated)
16,3.30,CN(C)c1cccc2c(S(=O)(=O)NC(CCCNC(=N)N)C(=O)NC3CCCCC3)cccc12 (configuration not stated)
17,5.26,CCOc1cc2ccc(S(=O)(=O)NC(CCCN=C(N)N)C(=O)N3CCC(CC)CC3)cc2cc1OCC (configuration not stated)
18,5.30,CCCCNC(=O)C(CCCN=C(N)N)NS(=O)(=O)c1ccc2c(c1)CCCC2 (configuration not stated)
19,5.15,CN(Cc1ccccc1)C(=O)C(CCCN=C(N)N)NS(=O)(=O)c1cccc2c(N(C)C)cccc12 (configuration not stated)
20,5.40,CC1CCN(C(=O)C(CCCN=C(N)N)NS(=O)(=O)c2cccc3ccccc23)CC1 (configuration not stated)
21,6.00,CCC1CCN(C(=O)C(CCCN=C(N)N)NS(=O)(=O)c2cccc3ccc(C)cc23)CC1 (configuration not stated)
22,6.22,CN(C)c1cccc2c(S(=O)(=O)NC(CCCNC(=N)N)C(=O)N3CCOCC3)cccc12 (configuration not stated)
23,5.48,CN(C)c1cccc2c(S(=O)(=O)NC(CCCNC(=N)N)C(=O)N3CCCC3)cccc12 (configuration not stated)

row,pIC50,Compound
1,6.30,CCC1CCN(C(=O)C(CCCN=C(N)N)NS(=O)(=O)c2cccc3c2CCCC3)CC1 (configuration not stated)
2,3.82,CN(C)c1cccc2c(S(=O)(=O)NC(CCCNC(=N)N)C(=O)NCCc3ccccc3)cccc12 (configuration not stated)
3,5.40,COC1CCN(C(=O)C(CCCN=C(N)N)NS(=O)(=O)c2cccc3c(N(C)C)cccc23)CC1 (configuration not stated)
4,6.00,CC1CCN(C(=O)C(CCCNC(=N)N)NS(=O)(=O)c2cccc3c2CCCC3)CC1 (configuration not stated)
5,5.22,CCC1CCN(C(=O)C(CCCN=C(N)N)NS(=O)(=O)c2ccc3ccc(O)cc3c2)CC1 (configuration not stated)
6,4.30,CN(C)c1cccc2c(S(=O)(=O)NC(CCCN=C(N)N)C(=O)NCc3ccccc3)cccc12 (configuration not stated)
7,5.46,CC(=O)N1CCN(C(=O)C(CCCN=C(N)N)NS(=O)(=O)c2cccc3c(N(C)C)cccc23)CC1 (configuration not stated)
8,5.22,CCC1CCN(C(=O)C(CCCN=C(N)N)NS(=O)(=O)c2cccc3c(O)cccc23)CC1 (configuration not stated)
9,5.00,N=C(N)NCCCC(NS(=O)(=O)c1cccc2ccccc12)C(=O)N1CCCCCC1 (configuration not stated)
10,6.00,CC(C)C1CCN(C(=O)C(CCCN=C(N)N)NS(=O)(=O)c2cccc3c(N(C)C)cccc23)CC1 (configuration not stated)
11,6.70,CCC1CCN(C(=O)C(CCCNC(=N)N)NS(=O)(=O)c2ccc3cc(OC)ccc3c2)CC1 (configuration not stated)
12,7.00,CCC1CCN(C(=O)C(CCCNC(=N)N)NS(=O)(=O)c2ccc3ccc(OC)cc3c2)CC1 (configuration not stated)
13,4.26,CCN(CC)C(=O)C(CCCN=C(N)N)NS(=O)(=O)c1cccc2c(N(C)C)cccc12 (configuration not stated)
14,5.70,CN(C)c1cccc2c(S(=O)(=O)NC(CCCNC(=N)N)C(=O)N3CCCCCCCC3)cccc12 (configuration not stated)
15,4.22,COCCCNC(=O)C(CCCNC(=N)N)NS(=O)(=O)c1cccc2c(N(C)C)cccc12 (configuration not stated)
16,5.10,CN(C)c1cccc2c(S(=O)(=O)NC(CCCN=C(N)N)C(=O)N3CCC(C)(C)CC3)cccc12 (configuration not stated)
17,6.00,CCC1CCN(C(=O)C(CCCN=C(N)N)NS(=O)(=O)c2cc(OC)c3ccccc3c2)CC1 (configuration not stated)
18,4.70,N=C(N)NCCCC(NS(=O)(=O)c1cccc2ccccc12)C(=O)N1CCOCC1 (configuration not stated)
19,6.52,CCC1CCN(C(=O)C(CCCNC(=N)N)NS(=O)(=O)c2ccc3c(c2)oc2ccccc23)CC1 (configuration not stated)
20,5.70,CN(C)c1cccc2c(S(=O)(=O)NC(CCCNC(=N)N)C(=O)N3CCSCC3)cccc12 (configuration not stated)
21,7.00,CCC1CCN(C(=O)C(CCCNC(=N)N)NS(=O)(=O)c2cccc3c(N(C)C)cccc23)CC1 (configuration not stated)
22,4.30,CCCCN(CC)C(=O)C(CCCN=C(N)N)NS(=O)(=O)c1cccc2c(N(C)C)cccc12 (configuration not stated)
23,4.00,CC(C)CNC(=O)C(CCCNC(=N)N)NS(=O)(=O)c1cccc2c(N(C)C)cccc12 (configuration not stated)
